From ChEMBL document CHEMBL1955800, “Synthesis and biological validation of novel pyrazole derivatives with anticancer activity guided by 3D-QSAR analysis” (Bioorg Med Chem, 2012)

Experiments:
[1] = tested on: A549; assay: Growth inhibition of human A549 cells after 48 hrs by MTS assay; type: functional, cell-based; settings: A549, 48 h
Procedure, shortened: (§1)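 Seeded at 5 × 10³ cells/well in F12K (A549) or RPMI 1640 (NCI-H23) with 10% FBS, 37 °C, 5% CO₂, 3 h, then exposed 48 h to compounds at final 100–0.2 µM (10 mM DMSO stocks, 1% DMSO constant). MTS reagent added and incubated at 37 °C. Formazan from metabolically active cells measured, growth relative to untreated control, IC50 derived.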

[2] = tested on: A549; assay: Antiproliferative activity against human A549 cells after 48 hrs by BrdU assay; type: functional, cell-based; settings: A549, 48 h
Procedure, shortened: (§2)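 Seeded at 5 × 10³ cells/well in RPMI 1640 + 10% FBS, 37 °C, 5% CO₂, 3 h. Compounds from 10 mM DMSO stocks, final 100–0.2 µM with 1% DMSO, 48 h. BrdU (final 10 µM) added for 3 h, then cells fixed and DNA denatured 30 min rt, ELISA absorbance read. DNA synthesis reduction relative to untreated cells, IC50 by curve fit.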

[3] = tested on: NCI-H23; assay: Growth inhibition of human NCI-H23 cells after 48 hrs by MTS assay; type: functional, cell-based; settings: NCI-H23, 48 h; procedure, shortened: as §1
[4] = tested on: NCI-H23; assay: Antiproliferative activity against human NCI-H23 cells after 48 hrs by BrdU assay; type: functional, cell-based; settings: NCI-H23, 48 h; procedure, shortened: as §2
[5] = Solubility of the compound in DMSO; type: physicochemical

Row | Compound | IC50 ([1]; read-out: IC50) | IC50 ([1]; read-out: pIC50 (converted)) | IC50 [2] | IC50 [3] | IC50 [4] | solubility [5]
1 | CC(C)(C)c1ccc(Cn2nc(-c3ccc(Cl)cc3)cc2C(=O)N/N=C/c2ccc(F)cc2F)cc1 | > 100 µM | > 100 µM | > 100 µM | > 100 µM | 21.9 µM | –
2 | O=C(N/N=C/c1ccccc1O)c1cc(-c2ccc(Cl)cc2)nn1Cc1ccc(Cl)nc1 | – | – | – | 3.04 µM | 0.27 µM | –
3 | CC(C)(C)c1ccc(Cn2nc(-c3ccc(Cl)cc3)cc2C(=N)NO)cc1 | 17.7 µM | 17.8 µM | 17 µM | 16.5 µM | 12.3 µM | –
4 | N#Cc1ccc(/C=N/NC(=O)c2cc(-c3ccc(Cl)cc3)nn2Cc2ccc(Cl)nc2)cc1 | > 100 µM | > 100 µM | > 100 µM | > 100 µM | > 100 µM | Insoluble
5 | N=C(NO)c1cc(-c2ccc(Cl)cc2)nn1Cc1ccc(Cl)nc1 | 50.5 µM | 50.1 µM | 38.3 µM | 44.4 µM | 27.9 µM | –
6 | O=C(N/N=C/c1ccc(F)cc1F)c1cc(-c2ccc(Cl)cc2)nn1Cc1ccc(Cl)nc1 | 16 µM | 15.8 µM | 9.05 µM | 13.5 µM | 7.86 µM | –

Results, then the compound that gave them:

Row | IC50 ([1]; read-out: IC50) | IC50 ([1]; read-out: pIC50 (converted)) | IC50 [2] | IC50 [3] | IC50 [4] | solubility [5] | Compound
7 | 83.2 µM | 83.2 µM | 26.8 µM | 21.9 µM | 15.6 µM | – | CC(C)(C)c1ccc(Cn2nc(-c3ccc(Cl)cc3)cc2/C(N)=N/OC(=O)c2cccc(O)c2O)cc1
8 | 7.8 µM | 7.76 µM | 0.4 µM | 3.91 µM | 0.3 µM | – | CC(C)(C)c1ccc(Cn2nc(-c3ccc(Cl)cc3)cc2C(=O)N/N=C/c2cccc(O)c2O)cc1
9 | > 100 µM | > 100 µM | 1.54 µM | > 100 µM | 0.36 µM | – | CC(C)(C)c1ccc(Cn2nc(-c3ccc(Cl)cc3)cc2-c2noc(-c3cccc(O)c3O)n2)cc1
10 | 5.2 µM | 5.25 µM | 0.7 µM | 3.35 µM | 0.57 µM | – | O=C(N/N=C/c1cccc(O)c1O)c1cc(-c2ccc(Cl)cc2)nn1Cc1ccc(Cl)nc1
